This is a sample that favours compounds with a hit; in the whole collection about 3.2% have one here.
OX1R antag-1: blocks the human orexin 1 receptor. O43613. CHO/OX1R cells, Fluo-8 calcium fluorescence, orexin A. inhibition, % at 5 µM. 330,000 tested, 0.43% active;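 active means inhibition above its plate's threshold, mean inhibition of all tested compounds on the plate plus 3 SD, cut at about 37% in these data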;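 further: 0% = orexin A challenge wells and 100% = SB-334867-A antagonist wells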
GPR7 antag: blocks human GPR7 receptor signaling; GPR7-expressing cells, fluorescence antagonist assay; 290,000 tested, 1.1% active; inhibition, % at 4.4 µM; in the data active means inhibition above about 16%, passing the limit was not always enough;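 further: cells stimulated with the agonist NPW; 0% = agonist with vehicle and 100% = vehicle without agonist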
Target sequence (P48145 whole entry, looked up): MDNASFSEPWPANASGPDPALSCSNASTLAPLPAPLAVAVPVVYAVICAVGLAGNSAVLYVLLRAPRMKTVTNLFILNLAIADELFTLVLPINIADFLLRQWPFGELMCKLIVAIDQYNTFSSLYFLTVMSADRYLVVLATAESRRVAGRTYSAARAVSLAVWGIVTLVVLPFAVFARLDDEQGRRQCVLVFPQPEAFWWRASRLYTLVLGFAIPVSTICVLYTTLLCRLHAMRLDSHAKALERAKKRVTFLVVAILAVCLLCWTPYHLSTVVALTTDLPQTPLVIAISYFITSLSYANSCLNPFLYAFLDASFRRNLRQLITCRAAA
CHO parental Ca: signal in parental CHO cells, OX1R antagonist counter-screen; parental CHO-K1, ATP-induced calcium, Fluo-8 fluorescence; inhibition, % at 5.6 µM; 330,000 tested, 0.63% active; AID 463079;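 active means inhibition above that plate's mean sample inhibition plus 3 SD, cut at about 26% in these data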;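 further: 0% = ATP-challenged DMSO wells and 100% = DMSO wells without ATP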
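Assay system – parental CHO cells · Reagent – ATP stimulus · Detection – intracellular calcium via Fluo-8 no-wash fluorescent dye · Evaluation – percent inhibition of ATP-evoked calcium rise, normalized to controls · Controls – ATP wells versus no-ATP DMSO wells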
OX1R antag-2: OX1R (human) antagonism; O43613; OX1R-expressing cells, FRET antagonist read-out; inhibition, % at 6.6 µM; 330,000 tested, 1.8% active; AID 485270; in the data active means inhibition mostly above about 38%, no sharp cut-off; inactive means mostly below about 40%;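 further: 0% = agonist challenge alone and 100% = reference antagonist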
zfTRPN1 agonist: agonists of zebrafish TRPN1 channel. HEK293 zebrafish TRPN1-YFP, Fluo-8 calcium fluorescence; 100% = response to 87 µM carbachol. activation, % at 3 µM. 220,000 tested, 0.18% active;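 active means activation above its plate's cutoff, the mean activation of test wells on that plate plus 3 SD, cut at about 19% in these data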;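 further: 0% = DMSO alone and 100% = 87 µM carbachol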
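System: zebrafish TRPN1-YFP in HEK293 cells / Dosing: 3 µM single point / Timing: dye loading 1 h at 37 °C, then 30 min room temperature / Signal: Fluo-8 calcium fluorescence, excitation 470-495 nm, emission 515-575 nm / Read-out basis: percent activation from peak over basal fluorescence ratio, control-normalized / Control set: high carbachol 87 µM, low DMSO alone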
TRPML3 agonist: activates the human TRPML3 channel; HEK293 TRPML3-YFP, Fluo-8 calcium fluorescence; 100% = the carbachol control signal; Q8TDD5; activation, % at 3 µM; 220,000 tested, 0.29% active;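 active means activation above its plate's cutoff, the mean activation of the plate's test wells plus 3 SD, cut at about 12% in these data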;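 further: 0% = DMSO only wells and 100% = carbachol wells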
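Test system: HEK293 cells stably carrying human TRPML3-YFP; Doses: single dose, 3 µM final nominal compound, 0.3% DMSO final; Schedule: dye loading 1 h 37 °C then 30 min ambient, 125 s read; Technique: Fluo-8 calcium fluorescence; Benchmarks: high control carbachol 87 µM, low control DMSO.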
OX1R HTRF confirm: confirmation of human orexin 1 receptor antagonists, HTRF format | shares compounds with OX1R antag-2 | 1,800 tested, 49% active | inhibition, % at 6.6 µM | OX1R-expressing cells, HTRF antagonist assay | AID 492964; in the data active means inhibition above about 55%;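 further: CHO cells expressing OX1R stimulated with orexin A at about EC80; 0% = agonist challenge alone and 100% = reference antagonist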
CHO-K1 HTRF cnt: counter-screen: parental CHO-K1 HTRF response; shares compounds with OX1R antag-2; inhibition, % at 6.6 µM; AID 493232; parental CHO-K1 cells, HTRF counterscreen; 1,800 tested, 48% active; in the data active means inhibition above about 17%;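 further: 0% = agonist challenge with vehicle and 100% = vehicle alone without agonist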
Active calls of the source: *.

What do the screens show for `CCOc1cc(/C=C2/SC(=S)NC2=O)ccc1OC(=O)c1ccco1`?
OX1R antag-1: 11; GPR7 antag: -1; CHO parental Ca: -14; OX1R antag-2: 46; zfTRPN1 agonist: -1; TRPML3 agonist: 0

What do the screens show for `O=C(NCCO)c1cccc2c1C(=O)c1ccccc1-2`?
OX1R antag-1: -17; GPR7 antag: 9; CHO parental Ca: -12; OX1R antag-2: 121*; zfTRPN1 agonist: 1; TRPML3 agonist: 0; OX1R HTRF confirm: 58*; CHO-K1 HTRF cnt: 53*

What do the screens show for `COc1ccc(NC(=O)c2cc(-c3cc(C)c(C)cc3O)n[nH]2)c(OC)c1`?
OX1R antag-1: -24; GPR7 antag: -10; CHO parental Ca: 1; OX1R antag-2: 13

What do the screens show for `O=C(O)c1cccc(Sc2cc(Cl)ccc2C(=O)O)c1`?
OX1R antag-1: 0; CHO parental Ca: -7; OX1R antag-2: -2

Results for COc1cc(/C=C/C(=O)OCC(=O)NCCC2=CCCCC2)cc(OC)c1OC ?
OX1R antag-1: -42; CHO parental Ca: -22; OX1R antag-2: 17

What do the screens show for `CN1CCN(c2cc(N3CCN(C(=O)c4ccco4)CC3)c3c4c(onc24)-c2ccccc2C3=O)CC1`?
OX1R antag-1: -33; GPR7 antag: 3; CHO parental Ca: -11; OX1R antag-2: 38

Results for O=C(/C=C/c1ccc(-c2cccc([N+](=O)[O-])c2)o1)N1CCOCC1 ?
OX1R antag-1: -21; GPR7 antag: -7; CHO parental Ca: -18; OX1R antag-2: 23; zfTRPN1 agonist: 1; TRPML3 agonist: 0

Results for CC(=O)c1ccc(N2CCN(C(=O)CN3C(=O)NC4(CCCCC4)C3=O)CC2)c(F)c1 ?
OX1R antag-1: -5; CHO parental Ca: -7; OX1R antag-2: 1

Results for CSC1=N/C(=C/c2ccc(-n3cncn3)cc2)C(=O)N1 ?
OX1R antag-1: -11; GPR7 antag: -8; CHO parental Ca: -4; OX1R antag-2: 86*; zfTRPN1 agonist: 2; TRPML3 agonist: 1; OX1R HTRF confirm: 35; CHO-K1 HTRF cnt: 25*

How did COc1ccc(NC(=O)c2cccnc2)c([N+](=O)[O-])c1 do in these assays?
OX1R antag-1: 5; GPR7 antag: 7; CHO parental Ca: -1; OX1R antag-2: 123*; zfTRPN1 agonist: -1; TRPML3 agonist: 1; OX1R HTRF confirm: 32; CHO-K1 HTRF cnt: 16

What do the screens show for `O=S(=O)(Nc1nc2ccccc2nc1NCc1ccco1)c1ccc(F)cc1`?
OX1R antag-1: -27; GPR7 antag: -13; CHO parental Ca: -12; OX1R antag-2: 171*; zfTRPN1 agonist: 3; TRPML3 agonist: 0; OX1R HTRF confirm: 18; CHO-K1 HTRF cnt: 3

Results for CCOc1ccc2c(c1)S/C(=C\c1cccs1)C(=O)N2 ?
OX1R antag-1: 8; GPR7 antag: -11; CHO parental Ca: -13; OX1R antag-2: 81*; zfTRPN1 agonist: 1; TRPML3 agonist: 0; OX1R HTRF confirm: 72*; CHO-K1 HTRF cnt: 5

Results for COC(=O)c1cc(C)nc2c1C(=O)C(=O)C=C2N1CCOCC1 ?
OX1R antag-1: -12; GPR7 antag: -25; CHO parental Ca: -8; OX1R antag-2: 99*; OX1R HTRF confirm: 79*; CHO-K1 HTRF cnt: 114*

What do the screens show for `NC1=NC(=O)/C(=C/c2cn(CCC(=O)O)nc2-c2ccc(Cl)cc2)S1`?
OX1R antag-1: -10; GPR7 antag: -2; CHO parental Ca: 3; OX1R antag-2: 33; zfTRPN1 agonist: 0; TRPML3 agonist: 1

What do the screens show for `CCOC(=O)N1CCN(S(=O)(=O)N2CCCC(C(=O)NCCCN3CCCCC3)C2)CC1` (stereo unspecified)?
OX1R antag-1: 2; GPR7 antag: -5; CHO parental Ca: -15; OX1R antag-2: 2

What do the screens show for `COc1ccc(NC(=O)CN(C)CC(=O)Nc2ccc3c(c2)CCC3)cc1`?
OX1R antag-1: -22; GPR7 antag: -9; CHO parental Ca: -27; OX1R antag-2: 35; zfTRPN1 agonist: 0; TRPML3 agonist: 0

What do the screens show for `C=CCSc1nnc2c(n1)OC(c1cccnc1)Nc1ccccc1-2` (stereo unspecified)?
OX1R antag-1: -4; GPR7 antag: -3; CHO parental Ca: -12; OX1R antag-2: 78*; zfTRPN1 agonist: -2; TRPML3 agonist: 0; OX1R HTRF confirm: 22; CHO-K1 HTRF cnt: 8

Results for CCCCNS(=O)(=O)c1ccc2nc(SCC(N)=O)[nH]c2c1 ?
OX1R antag-1: -2; GPR7 antag: -20; CHO parental Ca: -6; OX1R antag-2: 20; zfTRPN1 agonist: -1; TRPML3 agonist: 0

What do the screens show for `COc1cccc(C(=O)N(Cc2cc3cc(C)ccc3[nH]c2=O)C(C)C)c1`?
OX1R antag-1: 4; GPR7 antag: -4; CHO parental Ca: -35; OX1R antag-2: 77*; zfTRPN1 agonist: -1; TRPML3 agonist: 0; OX1R HTRF confirm: 68*; CHO-K1 HTRF cnt: 3

How did O=C(NNC(=S)Nc1ccc(Br)cc1)c1ccccc1 do in these assays?
GPR7 antag: -16

Results for O=C(O)CCC(=O)Nc1nc2nc(-c3ccccc3)cc(-c3ccccc3)n2n1 ?
OX1R antag-1: -11; GPR7 antag: 9; CHO parental Ca: -15; OX1R antag-2: 109*; zfTRPN1 agonist: 2; TRPML3 agonist: 0; OX1R HTRF confirm: 25; CHO-K1 HTRF cnt: 15

What do the screens show for `CC(C)(C)OC(=O)N/N=C\c1ccc([N+](=O)[O-])s1`?
OX1R antag-1: -12; GPR7 antag: -5; CHO parental Ca: -3; OX1R antag-2: 88*; zfTRPN1 agonist: 0; TRPML3 agonist: 1; OX1R HTRF confirm: 38; CHO-K1 HTRF cnt: 44*

What do the screens show for `COc1ccc(NC(=S)Nc2ccc3nsnc3c2)cc1`?
OX1R antag-1: -28; GPR7 antag: 8; CHO parental Ca: -15; OX1R antag-2: 88*; zfTRPN1 agonist: 3; TRPML3 agonist: 1; OX1R HTRF confirm: 44; CHO-K1 HTRF cnt: 40*

How did COc1ccc(C(=O)c2c(C(F)(F)F)oc3c2C(=O)c2ccccc2C3=O)cc1OC do in these assays?
OX1R antag-1: -15; GPR7 antag: 6; CHO parental Ca: -24; OX1R antag-2: 20; zfTRPN1 agonist: -1; TRPML3 agonist: 0

What do the screens show for `O=S(=O)(Nc1ccc(OC(F)F)cc1)c1ccc(-c2ccon2)s1`?
OX1R antag-1: 10; GPR7 antag: 8; CHO parental Ca: -2; OX1R antag-2: -9
